# Calls of active or inactive are those of the source. Rule as the data show it, unless noted: active = inhibition above about 30%; inactive = the rest.
# Assays:
# [1] = HUVEC growth inhibition – cell-based, human, primary screen (AID 575;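 active = viability at or below 30% in both replicate assays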;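 also: 100% = median of untreated cell wells with 0.1% DMSO on each plate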); settings: HUVEC proliferation, CellTiter-Glo luminescence, 72 h; at 10 µM; stronger effect = lower value
# Outline: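 Assay system: primary human umbilical vein endothelial cells / Buffer or medium: endothelial basal medium with 2% FBS plus growth supplements / Compound dosing: one dose, 10 µM final, 0.1% DMSO / Timing: 72 h treatment at 37 °C / Signal: CTG luminescence / Benchmarks: 32 DMSO-only cell-control wells (high), 32 MePR drug-control wells (low) per plate / Plate: collagen-coated 384-well format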
# [2] = H69AR cell proliferation blockers – human, duplicate replicates, primary screen (AID 580;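 active = viability at or under a set limit in both replicates, limit being median viability minus 3 SD, cut at about 48% in these data, passing the limit was not always enough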;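 also: 100% = mean luminescence of untreated wells and 0% = no signal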); settings: H69AR lung tumor cells viability, ATP luminescence, 72 h; at 10 µM; stronger effect = lower value
# [3] = MRP1 drug-resistance reversers in H69AR cells – cell-based, doxorubicin co-treatment, pilot screen (AID 601;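 active = viability loss from added drug above about 55%, and viability with drug at most 40%, in both replicates, limit read from the data, passing the limit was not always enough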); settings: CellTiter-Glo, 72 h, at 10 µM; for differential viability (reversal): stronger effect = higher value
# [4] = yeast transport mutant growth inhibition pilot in 384-well plates, post-Golgi transport modulator project (AID 636; in the data active = inhibition above about 31%); settings: absorbance 615 nm, about 18 h, stronger effect = higher value
# [5] = growth suppression of yeast trafficking mutant, preliminary HTS, modulators of trafficking downstream of Golgi apparatus project, 1536-format plate, OD 615 nm (AID 637); settings: yeast transport mutant growth, absorbance 615 nm, 18 h; stronger effect = higher value
# [6] = H69AR cells + 2 uM doxorubicin, measured here: viability with 2 uM doxorubicin, stronger effect = lower value
# [7] = H69AR cells, compound alone cytotoxicity
Compound,viability [1],viability [2],differential viability (reversal) ([3]; H69AR cells + 2 uM doxorubicin),"viability [3, 6] [%]","viability [3, 7] [%]",inhibition [4],inhibition [5]
Cc1ccc(Nc2nnns2)cc1C,84.6% (inactive),99.8% (inactive),10.1% (inactive),89.7,99.8,-1.04% (inactive),-3.02% (inactive)
Cc1ccc2nsnc2c1S(=O)(=O)N1CCN(Cc2ccc3c(c2)OCO3)CC1,91% (inactive),91% (inactive),1.65% (inactive),89.3,91,-3.03% (inactive),2.86% (inactive)
CCOC(=O)N1CCC(N(C(=O)Nc2ccc(Cl)c(Cl)c2)C(C)CC)CC1 (configuration not stated),79.3% (inactive),97.7% (inactive),4.27% (inactive),93.4,97.7,-2.63% (inactive),0.79% (inactive)
Cc1nc(SCC(=O)NCc2ccco2)c2c(C)c(C)sc2n1,81.7% (inactive),86.6% (inactive),15.1% (inactive),71.4,86.6,-2.86% (inactive),-0.79% (inactive)
O=C(NCC1CCCO1)C1CC(c2ccc(Cl)c(Cl)c2)=NO1 (configuration not stated),111% (inactive),104% (inactive),-1.44% (inactive),105,104,-0.13% (inactive),-8.1% (inactive)
CCOc1ccc(N2CC(C(=O)Nc3ccc(F)cc3F)CC2=O)cc1 (configuration not stated),110% (inactive),111% (inactive),19.7% (inactive),90.9,111,-0.26% (inactive),-5.08% (inactive)
CC(OC1=CC(=O)CCC1)C(=O)c1ccccc1 (configuration not stated),102% (inactive),108% (inactive),18% (inactive),89.8,108,-2.6% (inactive),-0.48% (inactive)
CN(C)c1ccnc(NCc2ccccc2)c1C#N,92.7% (inactive),85.8% (inactive),6.29% (inactive),79.5,85.8,-4.53% (inactive),4.6% (inactive)
O=C(CN1c2cccc3cccc(c23)S1(=O)=O)N1CCOCC1,105% (inactive),92.5% (inactive),-0.865% (inactive),93.4,92.5,-3.2% (inactive),0.16% (inactive)
CCOC(=O)C1CCCn2c1nc1sc3c(c1c2=O)CCCC3 (configuration not stated),86.1% (inactive),89.1% (inactive),-9.13% (inactive),98.3,89.1,0.27% (inactive),-4.6% (inactive)
CCOC(=O)CC(C#N)c1cn(C)c2ccccc12 (configuration not stated),86.6% (inactive),88% (inactive),-4.15% (inactive),92.2,88,-6.58% (inactive),-4.6% (inactive)
COc1ccccc1C(=O)Nc1ccccc1C(=O)N1CCCC1,92.3% (inactive),96% (inactive),11.9% (inactive),84.1,96,-4.68% (inactive),1.27% (inactive)
CN=C(C)C1=C(O)C(C(=O)OC)C(C)(C)CC1=O (configuration not stated),108% (inactive),98.5% (inactive),3.21% (inactive),95.3,98.5,-1.43% (inactive),2.7% (inactive)
CSc1ccccc1NC(=O)CN(Cc1ccccc1)S(C)(=O)=O,82.7% (inactive),93.1% (inactive),7.95% (inactive),85.2,93.1,-0.78% (inactive),10.6% (inactive)
O=C1c2cccnc2C(=O)N1c1cccc(-c2nc3ccccc3o2)c1,111% (inactive),92.9% (inactive),6.53% (inactive),86.4,92.9,-6.27% (inactive),3.65% (inactive)
O=C(NCCN1CCCCC1)c1ccc(=O)oc1,101% (inactive),99.2% (inactive),9.61% (inactive),89.6,99.2,-8.03% (inactive),-2.22% (inactive)
CS(=O)(=O)N(CC(=O)NC1CC1)c1cccc(F)c1,86.5% (inactive),90% (inactive),5.87% (inactive),84.1,90,-5.19% (inactive),0% (inactive)
CCOc1ccc(N(CC(=O)NCc2cccc(OC)c2)S(=O)(=O)c2c(C)noc2C)cc1,93.4% (inactive),91.2% (inactive),-4.58% (inactive),95.8,91.2,0.27% (inactive),-2.86% (inactive)
O=C(Cn1c(=O)[nH]c2ccsc2c1=O)N1CCN(c2ccc(F)cc2)CC1,91% (inactive),87.2% (inactive),1.24% (inactive),86,87.2,-1.84% (inactive),4.6% (inactive)
CSc1ccccc1NS(=O)(=O)c1ccccc1,101% (inactive),102% (inactive),10.8% (inactive),90.8,102,-4.61% (inactive),0% (inactive)
COCCOC(=O)C1=C(C)NC(=O)CC1c1cc2c(cc1Br)OCO2 (configuration not stated),89.4% (inactive),97.4% (inactive),25.1% (inactive),72.4,97.4,-4.67% (inactive),2.86% (inactive)

Compound,viability [1],viability [2],differential viability (reversal) ([3]; H69AR cells + 2 uM doxorubicin),"viability [3, 6] [%]","viability [3, 7] [%]",inhibition [4],inhibition [5]
CSc1ccccc1NC(=O)c1noc2c1CCC2,77.8% (inactive),90.2% (inactive),1.63% (inactive),88.5,90.2,-3.38% (inactive),-3.49% (inactive)
CCOC(=O)c1ccc(NC(=O)Nc2ccn(C)n2)cc1,101% (inactive),91.2% (inactive),4.49% (inactive),86.7,91.2,-6.27% (inactive),1.75% (inactive)
CCOc1ccccc1N1CCN(S(=O)(=O)c2cccc3nsnc23)CC1,84.1% (inactive),86.1% (inactive),4.72% (inactive),81.4,86.1,0.26% (inactive),10.9% (inactive)
CCn1nccc1C(=O)Nc1nccs1,104% (inactive),93.7% (inactive),10% (inactive),83.7,93.7,-4.34% (inactive),3.65% (inactive)
CC1CCN(C(=O)c2cc(-c3ccc(Cl)c(Cl)c3)on2)CC1,77.1% (inactive),90.7% (inactive),10.5% (inactive),80.2,90.7,-2.11% (inactive),0.95% (inactive)
Cc1c(C(=O)Nc2ccncc2)oc2c1C(=O)CC(C)(C)C2,95.9% (inactive),91.3% (inactive),-5.27% (inactive),96.6,91.3,-8.4% (inactive),-1.43% (inactive)
COc1ccc(NC(=O)CSc2nnc(-c3ccncc3)n2CC2CCCO2)c(OC)c1 (configuration not stated),89.2% (inactive),104% (inactive),5.88% (inactive),97.7,104,-6.36% (inactive),4.13% (inactive)
COc1cccc(C(=O)Nc2cnc(NC(=O)c3ccco3)cc2C)c1,103% (inactive),86.6% (inactive),8.55% (inactive),78.1,86.6,-2.21% (inactive),-4.44% (inactive)
O=C(Cc1ccc(S(=O)(=O)N2CCCC2)s1)Nc1nc2c(s1)CCCC2,66.3% (inactive),95.7% (inactive),1% (inactive),94.7,95.7,-1.17% (inactive),-6.83% (inactive)
N#CCc1nc(CSc2nc3ccccc3s2)cs1,99.1% (inactive),91.3% (inactive),8.82% (inactive),82.4,91.3,-1.04% (inactive),3.02% (inactive)
O=C(NC(NC1CCS(=O)(=O)C1)C(=O)c1cccs1)c1ccccc1 (configuration not stated),106% (inactive),106% (inactive),7.72% (inactive),98.2,106,-1.17% (inactive),-3.33% (inactive)
CC(=O)Nc1ccc(S(=O)(=O)N(CC(=O)O)Cc2ccccc2)cc1,93.7% (inactive),97.7% (inactive),-6.14% (inactive),104,97.7,-2.47% (inactive),7.14% (inactive)
CCc1ccc(NC(=O)CS(=O)CC(=O)NCC2OCCc3ccccc32)cc1 (configuration not stated),101% (inactive),99.1% (inactive),4.08% (inactive),95,99.1,-0.93% (inactive),1.75% (inactive)
O=C1CC(c2ccccc2)CC(O)=C1C=NCCCN1CCOCC1 (configuration not stated),100% (inactive),100% (inactive),5.34% (inactive),95,100,-1.05% (inactive),-3.49% (inactive)
Cc1cc(C)c(C#N)c(SCc2ccc(C#N)cc2)n1,44.7% (inactive),68.5% (inactive),-7.06% (inactive),75.6,68.5,-2.27% (inactive),-2.86% (inactive)
CCOC(=O)C1CCCN(c2nc3ccccc3nc2C(C#N)C(=O)NCc2ccccc2)C1 (configuration not stated),80.6% (inactive),86.2% (inactive),0.385% (inactive),85.8,86.2,-3.95% (inactive),-1.27% (inactive)
O=C(NC1CCCC1)c1cc(-c2cccs2)on1,90.4% (inactive),88.6% (inactive),8.04% (inactive),80.6,88.6,-4.21% (inactive),3.17% (inactive)
CCc1ncc(C(O)c2cccc(OC)c2OC)n1C (configuration not stated),101% (inactive),98.7% (inactive),11.3% (inactive),87.3,98.7,-3.68% (inactive),4.13% (inactive)
CCSc1nnc(NC(=O)c2cc(C)oc2C)s1,85% (inactive),99.7% (inactive),12.6% (inactive),87.1,99.7,-3.55% (inactive),3.33% (inactive)
O=C(NCC(=O)N(CCc1ccccc1)C(C(=O)NC1CCCC1)c1cccnc1)c1ccco1 (configuration not stated),96.9% (inactive),99.8% (inactive),-1.49% (inactive),101,99.8,-2.24% (inactive),-6.98% (inactive)
